Experimental data from ChEMBL document CHEMBL4359875, “Development of novel theranostic agents for in vivo amyloid imaging and protective effects on human neuroblastoma cells” (Eur J Med Chem, 2019).
Active and inactive are the calls of the source. No cut-off for these calls is given here.

Key:
[1] = Stability in mouse plasma assessed as remaining compound at 50 uM incubated for 30 to 60 mins by HPLC analysis; format: ADME, cell-free; settings: read-out: Stability
Procedure, shortened: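 Compound in ethanol (50 μM) added to plasma (1:9 by volume), with PBS as the standard. Incubated at 37 °C for 30 or 60 min. Mixture treated twice with acetonitrile and centrifuged. Supernatant analysed by HPLC on C18 with CH3CN/H2O 85:15 at 1 mL/min, 30 °C.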

[2] = Photostability of compound; format: physicochemical
[3] = target: T1, Amyloid-beta precursor protein (Homo sapiens, UniProt P05067); assay: Inhibition of amyloid beta 1 to 42 (unknown origin)-induced cytotoxicity in human SH-SY5Y cells at 1 to 5 uM incubated for 24 hrs by MTT assay; format: cell-based
T1 sequence (P05067 whole entry): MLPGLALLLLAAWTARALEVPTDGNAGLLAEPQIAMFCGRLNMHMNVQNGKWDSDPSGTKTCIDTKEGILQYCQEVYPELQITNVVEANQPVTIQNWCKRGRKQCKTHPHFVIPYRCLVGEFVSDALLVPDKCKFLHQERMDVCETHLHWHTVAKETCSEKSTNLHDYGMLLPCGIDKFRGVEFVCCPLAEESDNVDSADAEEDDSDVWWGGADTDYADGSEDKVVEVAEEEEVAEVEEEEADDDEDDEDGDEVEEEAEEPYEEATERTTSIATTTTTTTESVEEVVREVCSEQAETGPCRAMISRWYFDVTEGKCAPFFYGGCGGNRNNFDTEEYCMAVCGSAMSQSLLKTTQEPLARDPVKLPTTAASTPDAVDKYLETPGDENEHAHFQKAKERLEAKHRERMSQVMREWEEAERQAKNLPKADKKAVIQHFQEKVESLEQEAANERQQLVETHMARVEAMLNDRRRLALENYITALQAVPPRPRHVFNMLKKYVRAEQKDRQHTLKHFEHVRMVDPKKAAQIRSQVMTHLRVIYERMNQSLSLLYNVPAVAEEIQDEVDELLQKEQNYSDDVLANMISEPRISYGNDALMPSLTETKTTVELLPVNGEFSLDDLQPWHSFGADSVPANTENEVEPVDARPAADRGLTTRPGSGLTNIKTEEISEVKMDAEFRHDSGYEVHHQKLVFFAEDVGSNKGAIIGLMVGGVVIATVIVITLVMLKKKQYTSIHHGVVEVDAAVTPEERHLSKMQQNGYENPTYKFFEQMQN
Procedure, shortened: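 SH-SY5Y at 5000 cells/well, incubated overnight. Treated for 24 h with 5 μM Aβ1-42 monomer plus compound (1 or 5 μM). MTT (5 mg/mL) added for 4 h, absorbance read at 570 nm.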

[4] = Metal chelating activity assessed as compound-Cu2+ complex formation at 20 uM by UV-visible spectroscopy
Procedure, shortened: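 UV/Vis titration: compound 20 μM in water with CuSO4 added from 0 to 1000 μM. Spectrum recorded after each addition. Triplicate.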

[5] = target: T1, Amyloid-beta precursor protein; assay: Binding affinity to amyloid beta 1 to 42 (unknown origin) in PBS buffer at pH 7.4 assessed as binding constant by fluorescence based assay
Procedure, shortened: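 Synthetic Aβ1-42 aggregates in PBS. Kd from a saturation binding assay read by fluorescence. Triplicate, mean ± SD.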

SH-SY5Y = assay: Dark toxicity against human SH-SY5Y cells assessed as reduction in cell viability at 50 uM incubated for 24 hrs by MTT assay; format: cell-based
Procedure, shortened: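 SH-SY5Y seeded at 5000 cells/well and incubated overnight. Compound added at a range of concentrations for 24 h, run with or without light exposure. MTT (5 mg/mL) added for 4 h, then absorbance read at 570 nm.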

[6] = target: T1, Amyloid-beta precursor protein; assay: Binding affinity to amyloid beta 1 to 42 (unknown origin) in PBS buffer at pH 7.4 assessed as increase in blue shift in maximum absorption at 0.2 uM by fluorescence based assay
Procedure, shortened: (§1)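 Fluorescence titration in PBS pH 7.4: probe 0.2 μM with stepwise addition of synthetic Aβ1-42 aggregates (0 to 10.0 μM). Emission maxima compared with probe alone in PBS.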

[7] = target: T1, Amyloid-beta precursor protein; assay: Inhibition of amyloid beta 1 to 42 (unknown origin)-induced ROS production in human SH-SY5Y cells at 1 and 5 uM incubated for 24 hrs by DCFH-DA staining based fluorescence assay; format: cell-based
Procedure, shortened: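 SH-SY5Y at 5000 cells/well, incubated overnight. Medium then replaced with Aβ1-42 (2 μM final) alone or with compound (1 and 5 μM) for 24 h at 37 °C, 5% CO2. DCFH-DA 10 μM added for 30 min at 37 °C, cells washed twice. Fluorescence read at ex/em 488/525 nm. Mean ± SD, Student's t test.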

[8] = target: Amyloid-beta precursor protein (Mus musculus) (UniProt P12023); assay: Binding affinity to amyloid beta 1 to 42 in C57BL/6 mouse brain hippocampus assessed as plague formation at 1 uM incubated for 5 mins by fluorescence microscopy
Chain of Amyloid-beta precursor protein (Mus musculus) (P12023 whole entry): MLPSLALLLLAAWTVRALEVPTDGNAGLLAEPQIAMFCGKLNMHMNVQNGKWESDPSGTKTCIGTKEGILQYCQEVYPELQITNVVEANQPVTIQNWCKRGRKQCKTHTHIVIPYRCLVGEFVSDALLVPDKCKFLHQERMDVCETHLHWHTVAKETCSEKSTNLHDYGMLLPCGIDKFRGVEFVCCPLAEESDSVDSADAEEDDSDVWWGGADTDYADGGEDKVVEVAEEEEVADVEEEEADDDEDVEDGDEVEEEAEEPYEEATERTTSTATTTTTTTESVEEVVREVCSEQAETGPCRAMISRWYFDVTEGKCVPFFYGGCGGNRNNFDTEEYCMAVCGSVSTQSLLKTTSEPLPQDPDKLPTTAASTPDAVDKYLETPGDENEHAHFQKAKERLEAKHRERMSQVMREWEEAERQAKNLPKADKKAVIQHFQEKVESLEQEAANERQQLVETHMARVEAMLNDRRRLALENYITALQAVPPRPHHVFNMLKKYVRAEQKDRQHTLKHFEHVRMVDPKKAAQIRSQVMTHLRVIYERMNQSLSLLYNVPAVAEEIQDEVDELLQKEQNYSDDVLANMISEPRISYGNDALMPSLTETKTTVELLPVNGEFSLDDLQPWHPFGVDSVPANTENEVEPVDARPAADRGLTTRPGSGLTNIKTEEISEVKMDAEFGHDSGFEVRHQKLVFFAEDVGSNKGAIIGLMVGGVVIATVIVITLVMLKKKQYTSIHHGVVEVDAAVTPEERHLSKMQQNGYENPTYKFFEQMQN
Procedure, shortened: (§2)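 Frozen brain sections from male APP/PS1 double transgenic mice and age-matched male C57BL/6 wild-type mice, both 10 months old. Sections were washed in PBS to remove OCT, then stained with 1 μM probe or ThT in 10% ethanol for 5 min at room temperature. They were washed twice with ethanol and PBS (0.1 M, pH 7.4) for 10 min. Cortex and hippocampus were imaged by fluorescence microscopy with GFP and Cy5 filter sets.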

[9] = target: Amyloid-beta precursor protein (Mus musculus) (UniProt P12023); assay: Binding affinity to amyloid beta 1 to 42 in double transgenic C57BL/6 APPswe/PSEN1 mouse assessed as plaque formation in cortex region at 1 uM incubated for 5 mins by fluorescence microscopy; procedure, shortened: as §2
[10] = target: T1, Amyloid-beta precursor protein; assay: Inhibition of amyloid beta 1 to 42 aggregation in human SH-SY5Y cells incubated for 48 hrs by fluorescence microscopy; format: cell-based
Procedure, shortened: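 SH-SY5Y seeded at 2000 cells/well with Aβ1-42 monomer (0.25 μM) alone or plus compound (0.05 or 0.5 μM), 48 h at 37 °C, 5% CO2. Controls got compound after the 2 days. Read as average pixel intensity of four random fields by fluorescence microscopy. Three independent experiments.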

Mus musculus [11] = assay: In vivo binding affinity to amyloid beta 1 to 42 in APP/PS1 double transgenic C57BL/6 mouse brain assessed as amyloid-beta plaque-compound complex formation at 4 mg/kg, iv measured for 5 to 60 mins by NIR imaging analysis; format: functional, organism-based
Procedure, shortened: (§3)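 Male APP/PS1 double-transgenic and age-matched wild-type C57BL/6 mice, 12 months old, shaved. Compound 4 mg/kg in 50 μl of 20% DMSO/80% propylene glycol given via tail vein. Mice kept under 2.5% isoflurane in oxygen. Head NIR fluorescence imaged before and at time points from 5 to 60 min after dosing.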

[12] = target: Amyloid-beta precursor protein (Mus musculus) (UniProt P12023); assay: Binding affinity to amyloid beta 1 to 42 in double transgenic C57BL/6 APPswe/PSEN1 mouse assessed as plaque formation in hippocampus region at 1 uM incubated for 5 mins by fluorescence microscopy; procedure, shortened: as §2
Mus musculus [13] = assay: In vivo binding affinity to amyloid beta 1 to 42 in C57BL/6 mouse brain assessed as amyloid-beta plaque-compound complex formation at 4 mg/kg, iv measured for 5 to 60 mins by NIR imaging analysis; format: functional, organism-based; procedure, shortened: as §3
[14] = target: Amyloid-beta precursor protein (Mus musculus) (UniProt P12023); assay: Binding affinity to amyloid beta 1 to 42 in C57BL/6 mouse brain cortex assessed as plague formation at 1 uM incubated for 5 mins by fluorescence microscopy; procedure, shortened: as §2
[15] = target: T1, Amyloid-beta precursor protein; assay: Binding affinity to amyloid beta 1 to 42 (unknown origin) in PBS buffer at pH 7.4 assessed as increase in red shift in maximum absorption at 0.2 uM by fluorescence based assay; procedure, shortened: as §1

| Structure (SMILES) | remaining at 50 µM [1] [%] | Stability [2] | Activity [3] | Activity [4] | Kd [5] [nM] | Activity (SH-SY5Y) | fold change (FC) [6] | Activity [7] | Activity [8] | Activity [9] | inhibition [10] | Activity (Mus musculus [11]) | Activity [12] | Activity (Mus musculus [13]) | Activity [14] | fold change (FC) [15] |
| --- | --- | --- | --- | --- | --- | --- | --- | --- | --- | --- | --- | --- | --- | --- | --- | --- |
| CN1c2ccccc2Sc2cc(/C=C3/SC(=S)N(CC(=O)OCC(O)CO)C3=O)ccc21 (stereo not drawn) | > 96 | Stable | Active | Active | 34.9 | Non-Toxic | 9.5 | Active | – | – | – | – | – | – | – | – |
| CN1c2ccccc2Sc2cc(/C=C3/SC(=S)N(CC(=O)OCC4COC(C)(C)O4)C3=O)ccc21 (stereo not drawn) | > 96 | Stable | – | – | 24.5 | Non-Toxic | 22 | – | inactive | Active | Dose-dependent effect | Active | Active | inactive | inactive | – |
| CN1c2ccccc2Sc2cc(/C=C3/SC(=S)N(CC(=O)N(CC(=O)O)CC(=O)O)C3=O)ccc21 | > 96 | Stable | Active | Active | 76.5 | Non-Toxic | – | Active | – | – | – | – | – | – | – | 2.4 |
| CCOC(=O)CN(CC(=O)OCC)C(=O)CN1C(=O)/C(=C\c2ccc3c(c2)Sc2ccccc2N3C)SC1=S | > 96 | Stable | – | – | 46.3 | Non-Toxic | 38.3 | – | – | – | – | – | – | – | – | – |
